Results: ChEMBL document CHEMBL3286129, “Optimization of peptidomimetic boronates bearing a P3 bicyclic scaffold as proteasome inhibitors” (Eur J Med Chem, 2014)

Tests used:
Type in all cases: functional
SF-268 = assay: Growth inhibition of human SF268 cells
[1] = Growth inhibition of human SF539 cells
[2] = Growth inhibition of human SF295 cells; settings: SF-295
SW-620 = assay: Growth inhibition of human SW620 cells
[3] = Cytotoxicity against human CNSC cells assessed as cell growth at 10 uM relative to control; settings: read-out: Activity
In short: (§1)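 Single-concentration screen against a panel of human cancer cell lines. Each value is the mean percent growth across the cell lines of that tumour subpanel.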

NCI-H322M = assay: Growth inhibition of human NCI-H322M cells
DU-145 = assay: Growth inhibition of human DU145 cells
[4] = Cytotoxicity against human ovarian cancer cells assessed as cell growth at 10 uM relative to control; settings: Cancer cell lines, read-out: Activity; in short: as §1
SR = assay: Growth inhibition of human SR cells
IGROV-1 = assay: Growth inhibition of human IGROV1 cells
[5] = Growth inhibition of human MOLT4 cells
COLO 205 = assay: Growth inhibition of human COLO205 cells
[6] = Cytotoxicity against human renal cancer cells assessed as cell growth at 10 uM relative to control; settings: Cancer cell lines, read-out: Activity; in short: as §1
NCI-H226 = assay: Growth inhibition of human NCI-H226 cells
[7] = Growth inhibition of human OVCAR4 cells
786-0 = assay: Growth inhibition of human 786-0 cells
[8] = Growth inhibition of human UACC257 cells
[9] = Growth inhibition of human NCI-ADR-RES cells
SK-MEL-28 = assay: Growth inhibition of human SK-MEL-28 cells
ACHN = assay: Growth inhibition of human ACHN cells
MDA-MB-231 = assay: Growth inhibition of human MDA-MB-231 cells
CCRF-CEM = assay: Growth inhibition of human CCRF-CEM cells
[10] = Growth inhibition of human OVCAR8 cells
SN12C = assay: Growth inhibition of human SN12C cells
[11] = Growth inhibition of human UACC62 cells; settings: UACC-62
[12] = Growth inhibition of human RXF393 cells
HCT-116 = assay: Growth inhibition of human HCT116 cells
[13] = Growth inhibition of human HOP92 cells
[14] = Growth inhibition of human OVCAR5 cells; settings: OVCAR-5
[15] = Growth inhibition of human HCC2998 cells; settings: HCC 2998
[16] = Cytotoxicity against human colon cancer cells assessed as cell growth at 10 uM relative to control; settings: Cancer cell lines, read-out: Activity; in short: as §1
[17] = Cytotoxicity against human prostate cancer cells assessed as cell growth at 10 uM relative to control; settings: Cancer cell lines, read-out: Activity; in short: as §1
K562 = assay: Growth inhibition of human K562 cells
A549 = assay: Growth inhibition of human A549/ATCC cells
[18] = Cytotoxicity against human leukemia cells assessed as cell growth at 10 uM relative to control; settings: read-out: Activity; in short: as §1
MDA-MB-435 = assay: Growth inhibition of human MDA-MB-435 cells
PC-3 = assay: Growth inhibition of human PC3 cells
MDA-MB-468 = assay: Growth inhibition of human MDA-MB-468 cells
[19] = read-out: LC50 (the source's name)

With `CC(C)C[C@H](NC(=O)CCn1ccc2ncccc2c1=O)B(O)O` the GI50 (SF-268) was 14.7 µM, the LC50 (SF-268) was over 100 µM and the TGI (SF-268) was over 100 µM. For the same molecule, the GI50 ([1]; SF-539) was 2.76 µM, the TGI ([1]; SF-539) was 8.38 µM and the CC50 ([1]; SF-539, read-out: LC50 (the source's name)) was over 100 µM. The GI50 [2] was 8.92 µM, the LC50 [2] was over 100 µM and the TGI [2] was 36 µM. It also gave a GI50 (SW-620) of 4.62 µM, an LC50 (SW-620) of over 100 µM and a TGI (SW-620) of over 100 µM. For the same molecule, the growth at 10 µM [3] was 82.9%, the GI50 (NCI-H322M) was over 100 µM and the TGI (NCI-H322M) was over 100 µM. The CC50 (NCI-H322M; [19]) was over 100 µM, the GI50 (DU-145) was 32.7 µM and the TGI (DU-145) was over 100 µM. For the same molecule, the CC50 (DU-145; [19]) was over 100 µM, the growth at 10 µM [4] was 84.2% and the GI50 (SR) was 3.18 µM. The TGI (SR) was over 100 µM, the CC50 (SR; [19]) was over 100 µM and the GI50 (IGROV-1) was 60.2 µM. It also gave an LC50 (IGROV-1) of over 100 µM, a TGI (IGROV-1) of over 100 µM and a GI50 ([5]; MOLT-4) of 3.3 µM. The TGI ([5]; MOLT-4) was over 100 µM, the CC50 ([5]; MOLT-4, read-out: LC50 (the source's name)) was over 100 µM and the GI50 (COLO 205) was 10 µM. It also gave a TGI (COLO 205) of over 100 µM, a CC50 (COLO 205; [19]) of over 100 µM and a growth at 10 µM [6] of 76.1%. The GI50 (NCI-H226) was 2.68 µM, the TGI (NCI-H226) was 8.9 µM and the CC50 (NCI-H226; [19]) was 48 µM. The GI50 ([7]; OVCAR-4) was 28.4 µM, the TGI ([7]; OVCAR-4) was over 100 µM and the CC50 ([7]; OVCAR-4, read-out: LC50 (the source's name)) was over 100 µM. It also gave a GI50 (786-0) of 7.94 µM, a TGI (786-0) of over 100 µM and a CC50 (786-0; [19]) of over 100 µM. The GI50 ([8]; UACC-257) was 10.1 µM, the TGI ([8]; UACC-257) was 47 µM and the CC50 ([8]; UACC-257, read-out: LC50 (the source's name)) was over 100 µM. For the same molecule, the GI50 [9] was over 100 µM, the LC50 [9] was over 100 µM and the TGI [9] was over 100 µM. It also gave a GI50 (SK-MEL-28) of 7.17 µM, a TGI (SK-MEL-28) of over 100 µM and a CC50 (SK-MEL-28; [19]) of over 100 µM. It also gave a GI50 (ACHN) of 9.15 µM, a TGI (ACHN) of over 100 µM and a CC50 (ACHN; [19]) of over 100 µM. For the same molecule, the GI50 (MDA-MB-231) was 7.94 µM, the TGI (MDA-MB-231) was 32.5 µM and the CC50 (MDA-MB-231; [19]) was over 100 µM. It also gave a GI50 (CCRF-CEM) of 2.35 µM, a TGI (CCRF-CEM) of over 100 µM and a CC50 (CCRF-CEM; [19]) of over 100 µM. It also gave a GI50 ([10]; OVCAR-8) of 37.5 µM, a TGI ([10]; OVCAR-8) of over 100 µM and a CC50 ([10]; OVCAR-8, read-out: LC50 (the source's name)) of over 100 µM. The GI50 (SN12C) was 18 µM, the TGI (SN12C) was over 100 µM and the CC50 (SN12C; [19]) was over 100 µM. The GI50 [11] was 5.55 µM, the LC50 (concentration killing 50% of cells) [11] was over 100 µM and the TGI [11] was 48.8 µM. It also gave a GI50 ([12]; RXF 393) of 3.29 µM, a TGI ([12]; RXF 393) of 14.3 µM and a CC50 ([12]; RXF 393, read-out: LC50 (the source's name)) of 54.2 µM. For the same molecule, the GI50 (HCT-116) was 3.3 µM, the LC50 (HCT-116) was 86.2 µM and the TGI (HCT-116) was 16.5 µM. For the same molecule, the GI50 ([13]; HOP-92) was 16.8 µM, the TGI ([13]; HOP-92) was 71.3 µM and the CC50 ([13]; HOP-92, read-out: LC50 (the source's name)) was over 100 µM. The GI50 [14] was 17.1 µM, the LC50 [14] was over 100 µM and the TGI [14] was over 100 µM. It also gave a GI50 [15] of 13.6 µM, an LC50 [15] of 90.2 µM and a TGI [15] of 35 µM. For the same molecule, the growth at 10 µM [16] was 78.1%, the growth at 10 µM [17] was 98.5% and the GI50 (K562) was 17.2 µM. The TGI (K562) was over 100 µM, the CC50 (K562; [19]) was over 100 µM and the GI50 (A549) was 38 µM. It also gave a TGI (A549) of over 100 µM, a CC50 (A549; [19]) of over 100 µM and a growth at 10 µM [18] of 34.8%. The GI50 (MDA-MB-435) was 2.41 µM, the TGI (MDA-MB-435) was 7.02 µM and the CC50 (MDA-MB-435; [19]) was 67.8 µM. The GI50 (PC-3) was 41.4 µM, the TGI (PC-3) was over 100 µM and the CC50 (PC-3; [19]) was over 100 µM. The GI50 (MDA-MB-468) was 2.04 µM, the TGI (MDA-MB-468) was 9.96 µM and the CC50 (MDA-MB-468; [19]) was over 100 µM.
